Measurements: ChEMBL document CHEMBL1799915, “Antitubercular chromones and flavonoids from Pisonia aculeata” (2011)
In brackets after ≈: the same amount, converted by molar mass.

test system: Mycobacterium tuberculosis; test: Antitubercular activity against Mycobacterium tuberculosis H37Rv after 2 weeks by agar plate assay; assay type: functional; conditions: 336 h
How it was run: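 Inoculum from colonies suspended in 7H9 broth, adjusted to McFarland no. 1, then diluted; 33 μL spotted per quadrant. Incubated 35 °C, 10% CO2. MIC = lowest concentration giving complete growth inhibition, read by eye.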

Q: Which MIC does the source give for `Cc1c(O)c(C)c2c(c1O)C(=O)C[C@@H](c1ccccc1O)O2` here?
A: The MIC was 20 µg/mL (≈ 66.6 µM).

Q: How did the MIC turn out when `COc1cc(/C=C/C(=O)NC[C@H](O)c2ccc(O)cc2)ccc1O` was run?
A: Its MIC is 50 µg/mL (≈ 152 µM).

Q: For `COc1c(O)cc2c(c1O)C(=O)C[C@@H](c1ccccc1)O2` [DIHYDROOROXYLIN A], which MIC is on record?
A: Its MIC is 50 µg/mL (≈ 175 µM).

Q: For `CC[C@@H](CO)NCCN[C@@H](CC)CO` [ETHAMBUTOL], which MIC is on record?
A: The MIC was 6.25 µg/mL (≈ 30.6 µM).

Q: For `COc1cc(O)c2c(=O)cc(C)oc2c1` [EUGENIN], which MIC is on record?
A: The MIC was 103 µg/mL (≈ 500 µM).

Q: `Cc1c(O)c(C)c2occc(=O)c2c1O` [LEPTORUMOL] was tested. Which MIC did it give?
A: The MIC was 82.9 µg/mL (≈ 402 µM).

Q: For `Cc1cc(=O)c2c(O)cc(O)cc2o1` [NOREUGENIN], which MIC is on record?
A: Its MIC is 110 µg/mL (≈ 572 µM).

Q: How did the MIC turn out when `COc1c(O)c(C)c2occ(-c3ccccc3O)c(=O)c2c1O` [PISONIANONE] was run?
A: The MIC was ≥ 175 µg/mL.

Q: For `COc1cc2occc(=O)c2c(O)c1OC` [PISONIN A], which MIC is on record?
A: Its MIC is ≥ 100 µg/mL.

Q: For `COc1c(O)cc2oc(C)cc(=O)c2c1O` [PISONIN B], which MIC is on record?
A: The MIC was 25 µg/mL (≈ 113 µM).

Q: Which MIC does the source give for `COc1c(O)cc2occc(=O)c2c1O` [PISONIN C] here?
A: The MIC was 80 µg/mL (≈ 384 µM).

Q: How did the MIC turn out when `O=c1ccoc2cc3c(c(O)c12)OCO3` [PISONIN D] was run?
A: The MIC was ≥ 236 µg/mL.

Q: `Cc1cc(=O)c2c(O)c3c(cc2o1)OCO3` [PISONIN E] was tested. Which MIC did it give?
A: The MIC was ≥ 190 µg/mL.

Q: With `Cc1c(O)cc(O)c2c1O[C@H](c1ccccc1O)CC2=O` [PISONIVANONE] as the molecule, how does the MIC read?
A: Its MIC is 12.5 µg/mL (≈ 43.7 µM).
